Structures are written as SMILES. The source made the active and inactive calls. No cut-off for these calls is given here.

The test system of one data set is HT-29. Put plainly: Cytotoxicity against human HT-29 cells assessed as reduction in cell viability incubated for 72 hrs by MTT assay. The data set is classed as functional, cell-based. The note with it: HT-29, 72 h.
The subject of data set [1] is HCT-116. As to the kind of experiment: Induction of apoptosis in human HCT116 cells assessed as upregulation of cleaved caspase 9 level at 20 uM incubated for 24 hrs by Western blot analysis. The data set is classed as functional, cell-based. The essentials:
(§1)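 HCT-116 cells at 2 × 10⁵ cells/mL in DMEM/10% FBS, grown 12 h at 37 °C, then treated 24 h (vehicle DMSO). Lysates quantified by BCA, run on 10% SDS-PAGE, PVDF transfer, blocked in 5% milk/TBST, primary antibodies 4 °C overnight, HRP secondary 2 h, chemiluminescent detection; normalized to β-actin, n = 3.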
(In general: Immunoblotting shows a protein as a band on a membrane.)

Data set [2] concerns HCT-116. Put plainly: Antitumor activity against human HCT116 cells xenografted in BALB/c athymic nude mouse assessed as tumor growth inhibition at 60 mg/kg, po administered twice daily for 4 weeks and measured every 3 days. The data set is classed as functional. Particulars: HCT-116, po, 672 h, read-out: TGI. The method, boiled down:
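Male BALB/c athymic nude mice, 5 weeks old, 16−18 g, given 0.2 mL of 5 × 10⁷ cells/mL HCT-116 in right armpit. At about 100 mm³, randomized to groups of five; intragastric dosing twice daily for 4 weeks. Tumor volume and body weight every 3 days; tumors weighed after sacrifice; organs HE-stained.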
(In xenograft studies the graft and the host belong to different species.)

Data set [3] has as its system HCT-116. As to the kind of experiment: Induction of apoptosis in human HCT116 cells assessed as down regulation of total PARP at 20 uM incubated for 24 hrs by Western blot analysis. In kind it is functional, cell-based. The essentials: as §1
For data set [4], the system named is HCT-116. As to the kind of experiment: Effect on Wnt/beta-Catenin signaling in human HCT116 cells assessed as downregulation of beta-catenin protein level at 5 to 20 uM after 24 hrs by Western blotting analysis. Particulars: dose 5-20 µM. The data set is classed as functional, cell-based. The method, boiled down: as §1
Data set [5] relates to HCT-116. Put plainly: Induction of cell cycle arrest in human HCT116 cells assessed as accumulation at G0/G1 phase at 20 uM after 24 hrs by propidium iodide-staining based flow cytometry (reference value: 48.89%). The data set is classed as functional. On the technique in general: A flow cytometer gives signals particle by particle.
Data set [6] deals with HCT-116. As to the kind of experiment: Effect on Wnt/beta-Catenin signaling in human HCT116 cells assessed as reduction in MMP7 mRNA level at 20 uM after 24 hrs by RT-qPCR analysis. In kind it is functional, cell-based. The essentials:
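HCT-116 cells treated 24 h; total RNA by TRIZOL, one-step RT-qPCR: 55 °C 10 min, 95 °C 1 min, then 39 cycles of 95 °C 10 s and 60 °C 30 s, with melting-curve and no-template controls. β-Actin as internal standard; relative expression by 2^−ΔΔCt, mean ± SD (n = 3).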

Data set [7] deals with HCT-116. Put plainly: Induction of apoptosis in human HCT116 cells assessed as upregulation of cleaved caspase 3 level at 20 uM incubated for 24 hrs by Western blot analysis. In kind it is functional, cell-based. The essentials: as §1
Data set [8] is described as follows: Volume of distribution in Sprague-Dawley rat at 25 mg/kg, po measured up to 48 hrs by LC-MS/MS analysis. In kind it is ADME, organism-based. Particulars: in vivo. The essentials: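 Overnight-fasted male SD rats (250−270 g, n = 3/group), single oral 25 mg/kg in 5% CMC-Na (reference sodium salt in phosphate buffer); plasma at 0.25–48 h (12 timepoints), stored −40 °C; LC−MS/MS with internal-standard calibration 3–3000 ng/mL; parameters fitted by model.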

In data set [9] the target is Glycogen synthase kinase-3 beta (Homo sapiens) (UniProt P49841). As to the kind of experiment: Inhibition of GSK3beta phosphorylation at serine 9 in human HCT-116 cells after 24 hrs by Western blot analysis. In kind it is cell-based. Particulars: dose 5-20 µM. The method, boiled down: as §1
Data set [10] concerns HCT-116. As to the kind of experiment: Induction of apoptosis in human HCT116 cells assessed as upregulation of cleaved PARP level at 20 uM incubated for 24 hrs by Western blot analysis. In kind it is functional, cell-based. The essentials: as §1
Data set [11] in a line: Toxicity in BALB/c mouse xenografted with human HCT116 cells assessed as effect on liver tissue at 60 to 90 mg/kg, po administered twice daily for 4 weeks and measured every 3 days by HE staining based assay. The note with it: in vivo, 672 h, dose 60-90 mg/kg. The data set is classed as organism-based, HCT-116. The method, boiled down: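 Male 5-week BALB/c nude mice (16−18 g), 0.2 mL of 5 × 10⁷ cells/mL HCT-116 injected into right armpit; at ~100 mm³ randomized, 5/group; intragastric 60 or 90 mg/kg twice daily for 4 weeks; tumor volume and body weight every 3 days; after sacrifice heart, liver, spleen, lung, kidney HE-stained.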

The target of data set [12] is T1, Aldehyde dehydrogenase 1A1 (Homo sapiens) (UniProt P00352).
T1 sequence (whole entry): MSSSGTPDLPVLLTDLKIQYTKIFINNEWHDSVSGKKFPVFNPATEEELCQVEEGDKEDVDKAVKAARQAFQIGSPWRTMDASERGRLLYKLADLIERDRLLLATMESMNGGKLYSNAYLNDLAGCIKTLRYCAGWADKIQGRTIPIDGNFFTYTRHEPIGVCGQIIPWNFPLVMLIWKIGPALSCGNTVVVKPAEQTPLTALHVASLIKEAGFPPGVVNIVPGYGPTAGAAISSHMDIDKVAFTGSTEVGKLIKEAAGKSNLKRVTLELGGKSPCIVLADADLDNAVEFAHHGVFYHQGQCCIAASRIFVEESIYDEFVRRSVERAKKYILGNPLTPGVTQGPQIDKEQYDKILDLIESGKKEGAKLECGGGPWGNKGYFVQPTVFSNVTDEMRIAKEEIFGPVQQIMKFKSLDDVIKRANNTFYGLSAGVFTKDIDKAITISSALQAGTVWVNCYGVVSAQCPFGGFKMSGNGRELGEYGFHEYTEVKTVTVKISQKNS
As to the kind of experiment: Inhibition of ALDH1A1 in human HCT116 cells at 5 uM after 24 hrs by aldefluor staining based fluorescence analysis. The data set is classed as cell-based. Particulars: HCT-116. The essentials:
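HCT-116 cells, 2 × 10⁵/well, grown overnight at 37 °C, 5% CO₂, then treated 24 h (vehicle DMSO). Aldefluor staining read in FITC channel by FACS for proportion of ALDH⁺ cells; DEAB-pretreated cells set baseline fluorescence.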

Data set [13] deals with HCT-116. As to the kind of experiment: Induction of apoptosis in human HCT116 cells assessed as down regulation of pro-caspase 9 level at 20 uM incubated for 24 hrs by Western blot analysis. The data set is classed as functional, cell-based. The method, boiled down: as §1
The test system of data set [14] is HCT-116. As to the kind of experiment: Induction of apoptosis in human HCT116 cells assessed as late apoptotic cells at 20 uM after 24 hrs by annexin V-FITC/propidium iodide staining based flow cytometry (reference value: 5.1%). The data set is classed as functional.
Data set [15] in a line: AUC(0 to infinity) in Sprague-Dawley rat at 25 mg/kg, po measured up to 48 hrs by LC-MS/MS analysis. Also noted: route oral, dose 25 mg/kg, time <=48. In kind it is ADME, organism-based. Particulars: in vivo. The essentials:
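Overnight-fasted male SD rats (about 250−270 g), three per group, single oral 25 mg/kg; test compound suspended in 5% CMC-Na, control as sodium salt in phosphate buffer. Blood sampled 0.25–48 h, plasma by centrifugation, stored −40 °C, quantified by LC−MS/MS against plasma standard curve (3–3000 ng/mL) with internal standard; model-fitted PK parameters.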

Sequence of Glycogen synthase kinase-3 beta (Homo sapiens) (P49841 whole entry, looked up): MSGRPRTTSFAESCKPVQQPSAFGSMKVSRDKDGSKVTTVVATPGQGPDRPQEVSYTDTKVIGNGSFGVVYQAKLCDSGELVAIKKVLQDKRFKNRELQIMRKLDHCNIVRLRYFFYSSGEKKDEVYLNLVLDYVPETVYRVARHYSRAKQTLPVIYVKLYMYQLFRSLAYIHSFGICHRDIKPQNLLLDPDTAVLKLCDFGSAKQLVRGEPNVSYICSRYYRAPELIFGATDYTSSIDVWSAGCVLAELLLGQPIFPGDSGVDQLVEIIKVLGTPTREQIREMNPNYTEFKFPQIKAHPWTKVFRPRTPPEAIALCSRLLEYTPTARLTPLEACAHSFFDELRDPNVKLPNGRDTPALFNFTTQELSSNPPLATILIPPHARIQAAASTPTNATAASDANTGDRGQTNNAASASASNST

In general, IC50 refers to the concentration that gives 50% inhibition. What is called inhibition is the drop in the measured response relative to a control, in per cent. A word on the AUC(0-inf): it is the area under the concentration-time curve extrapolated to infinity. With `O=C(NCCO)c1ccc2c(c1)nc(Nc1cccc(Cl)c1)c1ccncc12`, the IC50 with HT-29 amounted to 5.18 µM. The result in the data set on HCT-116 [1], with HCT-116 [3], with HCT-116 [4], with HCT-116 [6], in the data set with HCT-116 [7] and in the data set with HCT-116 [10] was Active. For the same compound, in the data set on HCT-116 [13], the result was Active. In the data set with HCT-116 [2], the inhibition in vivo at 60 mg/kg amounted to 59%. Further, the Activity with HCT-116 [5] is listed as 72.92%; in data set [11], “Non-Toxic”; in the data set with HCT-116 [14], 32.9%. Moreover, in data set [8], the Vd stood at 2.77 L/kg. The inhibition result in data set [9] was “Dose-Dependent Effect”; in data set [12], 77%. Further, the AUC(0-inf) in data set [15] amounted to 41500 ng·h/mL.

The values are drawn from ChEMBL document CHEMBL4808178 (J Med Chem, 2021).
